{"source": "paper PMC11375721", "about": "(ACS Omega, 2024)", "key": {"[1]": {"tested_on": "A549-PDL1 xenografts", "test": "In vivo pretargeting biodistribution", "parameters": "species or system mice", "details": "1 h after [^18F]PEG12-Tz; for A549-PDL1 tumor uptake / blood uptake / lung uptake / bone uptake / brain uptake / gall bladder uptake / heart uptake / intestine uptake / kidney uptake / liver uptake / muscle uptake / spleen uptake / stomach uptake / tumor/blood / tumor/muscle: n = 3; for tumor/blood / tumor/muscle: biodistribution", "method_in_brief": "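Male BALB/c nude mice (4–6 weeks, 13–18 g) received 5 × 10^6 A549-PDL1 and A549 cells in PBS subcutaneously behind the right armpit and were used once tumors reached 5–10 mm. Durvalumab-TCO or atezolizumab-TCO (300 μg in 150 μL PBS) was given i.v. by tail vein. After 24, 48 or 72 h, [18F]PEG12-Tz (1.85 MBq) was given i.v. Mice were killed 1 h later, and organs were weighed, γ-counted and expressed as %ID/g; n = 3. Controls: radioligand alone; blocking by co-injection of 50-fold molar excess atezolizumab plus 50 μg unlabeled tetrazine.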"}, "[2]": {"tested_on": "A549-PDL1 cells", "test": "Cellular uptake and internalization", "format": "cell-based", "method_in_brief": "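A549 cells stably transfected with PD-L1 by lentiviral infection, grown in RPMI-1640 with 15% FBS at 37 °C, 5% CO2. Cells were incubated with in vitro ligated [18F]Tz-TCO-antibody for 30, 60, 120 and 180 min at 37 °C, then washed twice in ice-cold PBS. Surface activity was stripped with glycine HCl (1 mol/L, pH 2.2) for 10 min at 37 °C. The lysate gave the internalized fraction; washes plus lysate gave total uptake, γ-counted. Three experiments, each in triplicate.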"}, "[3]": {"target": "PD-L1 (Homo sapiens, UniProt Q9NZQ7)", "sequence (Q9NZQ7 19-290)": "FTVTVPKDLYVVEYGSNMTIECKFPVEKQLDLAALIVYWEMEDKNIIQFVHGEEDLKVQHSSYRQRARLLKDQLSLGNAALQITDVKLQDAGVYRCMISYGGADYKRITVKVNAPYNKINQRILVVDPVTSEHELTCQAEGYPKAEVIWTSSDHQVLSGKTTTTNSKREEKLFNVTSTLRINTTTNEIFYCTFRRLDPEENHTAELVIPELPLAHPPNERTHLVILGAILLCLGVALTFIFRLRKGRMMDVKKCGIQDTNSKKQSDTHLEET", "test": "Saturation binding on A549-PDL1 cells", "details": "37 °C, 1 h", "method_in_brief": "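Antibody-TCO was ligated with [18F]Tz in PBS (pH 7) at room temperature, and the purified conjugate was added at 0.08–10 nM to A549-PDL1 cells (2 × 10^5/well) for 1 h at 37 °C. Nonspecific binding used 100-fold excess unlabeled antibody added 1 h beforehand. Cell-bound activity was γ-counted. Each condition was run in triplicate, and Kd came from one-site specific-binding nonlinear regression.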"}}, "data": [{"substance": "atezolizumab-TCO: atezolizumab (anti-PD-L1 antibody) modified with TCO-PEG4-NHS Ester, average 8 TCO per antibody", "values": [{"measurement": "A549-PDL1 tumor uptake", "setting": "[1]; 48 h after antibody-TCO 300 μg", "result": "1.65 ± 0.15", "unit": "% ID/g"}, {"measurement": "blood uptake", "setting": "[1]; 48 h after antibody-TCO 300 μg", "result": "1.86 ± 0.15", "unit": "% ID/g"}, {"measurement": "lung uptake", "setting": "[1]; 48 h after antibody-TCO 300 μg", "result": "1.65 ± 0.11", "unit": "% ID/g"}, {"measurement": "uptake in other organs such as the liver, muscles, bones, and intestines", "setting": "[1]; 48 h after atezolizumab-TCO", "result": "< 0.96", "unit": "% ID/g"}]}, {"substance": "durvalumab pretargeted: pretargeting pair: durvalumab-TCO injected first, [^18F]PEG12-Tz 24-72 h later, ligated in vivo", "values": [{"measurement": "A549-PDL1 tumor uptake", "setting": "[1]; 24 h after antibody-TCO 300 μg", "result": "2.52 ± 0.16", "unit": "% ID/g"}, {"measurement": "blood uptake", "setting": "[1]; 24 h after antibody-TCO 300 μg", "result": "8.80 ± 0.50", "unit": "% ID/g"}, {"measurement": "bone uptake", "setting": "[1]; 24 h after antibody-TCO 300 μg", "result": "1.16 ± 0.27", "unit": "% ID/g"}, {"measurement": "brain uptake", "setting": "[1]; 24 h after antibody-TCO 300 μg", "result": "0.29 ± 0.07", "unit": "% ID/g"}, {"measurement": "gall bladder uptake", "setting": "[1]; 24 h after antibody-TCO 300 μg", "result": "1.29 ± 0.08", "unit": "% ID/g"}, {"measurement": "heart uptake", "setting": "[1]; 24 h after antibody-TCO 300 μg", "result": "2.66 ± 0.49", "unit": "% ID/g"}, {"measurement": "intestine uptake", "setting": "[1]; 24 h after antibody-TCO 300 μg", "result": "0.54 ± 0.14", "unit": "% ID/g"}, {"measurement": "kidney uptake", "setting": "[1]; 24 h after antibody-TCO 300 μg", "result": "3.12 ± 0.31", "unit": "% ID/g"}, {"measurement": "liver uptake", "setting": "[1]; 24 h after antibody-TCO 300 μg", "result": "1.93 ± 0.59", "unit": "% ID/g"}, {"measurement": "lung uptake", "setting": "[1]; 24 h after antibody-TCO 300 μg", "result": "7.06 ± 1.90", "unit": "% ID/g"}, {"measurement": "muscle uptake", "setting": "[1]; 24 h after antibody-TCO 300 μg", "result": "0.72 ± 0.10", "unit": "% ID/g"}, {"measurement": "spleen uptake", "setting": "[1]; 24 h after antibody-TCO 300 μg", "result": "1.27 ± 0.22", "unit": "% ID/g"}, {"measurement": "stomach uptake", "setting": "[1]; 24 h after antibody-TCO 300 μg", "result": "0.50 ± 0.06", "unit": "% ID/g"}, {"measurement": "A549-PDL1 tumor uptake", "setting": "[1]; 48 h after antibody-TCO 300 μg", "result": "1.91 ± 0.38", "unit": "% ID/g"}, {"measurement": "blood uptake", "setting": "[1]; 48 h after antibody-TCO 300 μg", "result": "6.08 ± 1.82", "unit": "% ID/g"}, {"measurement": "bone uptake", "setting": "[1]; 48 h after antibody-TCO 300 μg", "result": "0.98 ± 0.26", "unit": "% ID/g"}, {"measurement": "brain uptake", "setting": "[1]; 48 h after antibody-TCO 300 μg", "result": "0.16 ± 0.04", "unit": "% ID/g"}, {"measurement": "gall bladder uptake", "setting": "[1]; 48 h after antibody-TCO 300 μg", "result": "1.11 ± 0.35", "unit": "% ID/g"}, {"measurement": "heart uptake", "setting": "[1]; 48 h after antibody-TCO 300 μg", "result": "1.57 ± 0.27", "unit": "% ID/g"}, {"measurement": "intestine uptake", "setting": "[1]; 48 h after antibody-TCO 300 μg", "result": "0.40 ± 0.07", "unit": "% ID/g"}, {"measurement": "kidney uptake", "setting": "[1]; 48 h after antibody-TCO 300 μg", "result": "2.68 ± 0.46", "unit": "% ID/g"}, {"measurement": "liver uptake", "setting": "[1]; 48 h after antibody-TCO 300 μg", "result": "1.19 ± 0.23", "unit": "% ID/g"}, {"measurement": "lung uptake", "setting": "[1]; 48 h after antibody-TCO 300 μg", "result": "3.19 ± 1.02", "unit": "% ID/g"}, {"measurement": "muscle uptake", "setting": "[1]; 48 h after antibody-TCO 300 μg", "result": "0.56 ± 0.20", "unit": "% ID/g"}, {"measurement": "spleen uptake", "setting": "[1]; 48 h after antibody-TCO 300 μg", "result": "0.48 ± 0.34", "unit": "% ID/g"}, {"measurement": "stomach uptake", "setting": "[1]; 48 h after antibody-TCO 300 μg", "result": "0.33 ± 0.09", "unit": "% ID/g"}, {"measurement": "A549-PDL1 tumor uptake", "setting": "[1]; 72 h after antibody-TCO 300 μg", "result": "1.60 ± 0.23", "unit": "% ID/g"}, {"measurement": "blood uptake", "setting": "[1]; 72 h after antibody-TCO 300 μg", "result": "5.29 ± 0.50", "unit": "% ID/g"}, {"measurement": "bone uptake", "setting": "[1]; 72 h after antibody-TCO 300 μg", "result": "0.53 ± 0.04", "unit": "% ID/g"}, {"measurement": "brain uptake", "setting": "[1]; 72 h after antibody-TCO 300 μg", "result": "0.14 ± 0.01", "unit": "% ID/g"}, {"measurement": "gall bladder uptake", "setting": "[1]; 72 h after antibody-TCO 300 μg", "result": "0.99 ± 0.22", "unit": "% ID/g"}, {"measurement": "heart uptake", "setting": "[1]; 72 h after antibody-TCO 300 μg", "result": "1.40 ± 0.28", "unit": "% ID/g"}, {"measurement": "intestine uptake", "setting": "[1]; 72 h after antibody-TCO 300 μg", "result": "0.51 ± 0.15", "unit": "% ID/g"}, {"measurement": "kidney uptake", "setting": "[1]; 72 h after antibody-TCO 300 μg", "result": "2.27 ± 0.37", "unit": "% ID/g"}, {"measurement": "liver uptake", "setting": "[1]; 72 h after antibody-TCO 300 μg", "result": "1.01 ± 0.16", "unit": "% ID/g"}, {"measurement": "lung uptake", "setting": "[1]; 72 h after antibody-TCO 300 μg", "result": "2.01 ± 0.06", "unit": "% ID/g"}, {"measurement": "muscle uptake", "setting": "[1]; 72 h after antibody-TCO 300 μg", "result": "0.43 ± 0.06", "unit": "% ID/g"}, {"measurement": "spleen uptake", "setting": "[1]; 72 h after antibody-TCO 300 μg", "result": "0.62 ± 0.13", "unit": "% ID/g"}, {"measurement": "stomach uptake", "setting": "[1]; 72 h after antibody-TCO 300 μg", "result": "0.75 ± 0.28", "unit": "% ID/g"}, {"measurement": "tumor/blood", "setting": "[1]; 24 h after antibody-TCO 300 μg", "result": "0.29 ± 0.04"}, {"measurement": "tumor/muscle", "setting": "[1]; 24 h after antibody-TCO 300 μg", "result": "3.51 ± 0.75"}, {"measurement": "tumor/blood", "setting": "[1]; 48 h after antibody-TCO 300 μg", "result": "0.31 ± 0.07"}, {"measurement": "tumor/muscle", "setting": "[1]; 48 h after antibody-TCO 300 μg", "result": "3.39 ± 0.46"}, {"measurement": "tumor/blood", "setting": "[1]; 72 h after antibody-TCO 300 μg", "result": "0.30 ± 0.02"}, {"measurement": "tumor/muscle", "setting": "[1]; 72 h after antibody-TCO 300 μg", "result": "3.68 ± 0.98"}]}, {"substance": "[^18F]Tz-TCO-atezolizumab: in vitro ligation product of [^18F]Tz with atezolizumab-TCO, directly labeled radioimmunoconjugate", "values": [{"measurement": "cellular uptake", "setting": "[2]; 30 min", "result": 3.76, "unit": "% ID/10^6 cells"}, {"measurement": "cellular uptake", "setting": "[2]; 180 min", "result": 9.85, "unit": "% ID/10^6 cells"}, {"measurement": "internalization rate", "setting": "[2]; 180 min", "result": 98.1, "unit": "%"}, {"measurement": "Kd", "setting": "[3]", "result": 1.38, "unit": "nM"}]}]}
